Test results from publication PMC11447725 (ACS Omega, 2024).
Several values for one entry are separate records, joined by “and”; a condition that tells them apart may be missing. Equal entries are not always repeated. Where two headings read alike, the source gives them in different places.

Experiments:
[1] = mice, cited from earlier work
[2] = rats, cited from earlier work
[3] = oral administration, rats; cited from earlier work
[4] = Stock solution stability at −30 ± 10 °C; format: physicochemical; settings: for observed conc. after storage: stock solution in methanol, 22 days; for observed conc. after storage / accuracy after storage: n = 3; for time stable in stock solution / accuracy after storage: stock solution; for accuracy after storage: 22 days (text: 20 days), vs fresh
Method in brief: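 HHC and IS methanol stocks were diluted in methanol to 375 and 110 ng/mL (n = 3) and stored at −30 ± 10 °C for 22 days. Peak responses by LC-MS/MS were compared with freshly prepared stocks, and results were checked against nominal values (precision within 15%, accuracy within ±15%).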

[5] = Pharmacokinetics of HHC in plasma after single oral administration in mice; format: in vivo; settings: 40 mg/kg
Method in brief: (§1)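 Male mice (18–22 g, acclimatised 1 week) received a single 40 mg/kg dose, IP or by oral gavage, in 0.1% DMSO diluted in 1% hydroxyethyl cellulose (10 μL/g). Four mice per time point (predose, 5–30 min, 1, 2, 4, 8, 24 h) were bled from the left ventricle under anaesthesia into EDTA. Plasma underwent MTBE extraction with butylparaben IS, then negative-ESI LC-MS/MS MRM. Noncompartmental analysis.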

[6] = Pharmacokinetics of HHC in plasma after single IP administration in mice; format: in vivo; settings: 40 mg/kg
Method in brief: as §1

[7] = Tissue distribution of HHC; format: in vivo, mice; settings: male, mouse, ip, 40 mg/kg
Method in brief: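 Mice were dosed 40 mg/kg IP in 0.1% DMSO/1% hydroxyethyl cellulose, and liver, kidney and brain were removed at the plasma sampling times (n = 4; brain n = 3). Tissues were homogenised 1:10 (w/w) in PBS. Brain was extracted like plasma; kidney and liver received acetone precipitation before MTBE extraction with butylparaben IS. Negative-ESI LC-MS/MS MRM, calibrated at 5–500 ng/mL. Noncompartmental parameters.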

[8] = Long-term stability of HHC in mice plasma at −30 ± 10 °C; format: in vitro ADME; settings: 20 days; for accuracy after storage / observed conc. after storage: n = 3
Method in brief: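 Blank mouse plasma was spiked at 15 and 375 ng/mL (n = 3) and kept at −30 ± 10 °C for 20 days. Samples were then extracted with MTBE using butylparaben IS and quantified by LC-MS/MS against daily calibration curves. Results were compared with nominal values; acceptance was precision within 15% and accuracy within ±15%.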

[9] = pH 7.4; cited from earlier work
[10] = after intravenous curcumin 20 mg/kg

COc1cc(/C=C/C(=O)CC(=O)CCc2ccc(O)c(OC)c2)ccc1O [dihydrocurcumin]
AUC0–∞ [1, 10]: 6.0 ± 1.2 mg·min/L | detection in kidneys [1, 10]: present

COc1cc(CCC(=O)CC(=O)CCc2ccc(O)c(OC)c2)ccc1O [tetrahydrocurcumin]
AUC0–∞ [1, 10]: 12.0 ± 4.0 mg·min/L | detection in liver [1, 10]: detectable

COc1cc(/C=C/C(=O)CC(=O)/C=C/c2ccc(O)c(OC)c2)ccc1O [curcumin]
elimination half-life (T1/2,β) ([2]; intravenous 10 mg/kg): 0.742 ± 0.125 h | Tmax ([2]; oral 500 mg/kg): 0.695 ± 0.09 h | elimination half-life (T1/2,β) ([2]; oral 500 mg/kg): 0.468 ± 0.0933 h | oral bioavailability [2]: approximately 1% | AUC0–∞ [1, 10]: 107.0 ± 18.3 mg·min/L | T1/2,z ([1]; intravenous curcumin 20 mg/kg, plasma): 0.538 ± 0.18 h | half-life [3]: 0.545 h

CCCCOC(=O)c1ccc(O)cc1 [IS, butylparaben, reference compound]
time stable in stock solution [4]: at least 22 days | observed conc. after storage ([4]; nominal 110.10 ng/mL): 112.08 ± 0.90 ng/mL | accuracy after storage [4]: 101.80%

COc1cc(CCC(=O)CC(O)CCc2ccc(O)c(OC)c2)ccc1O (stereo not shown) [HHC, hexahydrocurcumin]
AUC(0-inf) ([5]; male, mouse, po): 142 ng·h/mL | AUC(0-t) ([5]; male, mouse, po): 127 ng·h/mL | Cmax ([5]; male, mouse, po): 194 ± 43.5 ng/mL | MRT inf ([5]; male, mouse, po): 2.58 h | MRT last ([5]; male, mouse, po): 1.61 h | half-life ([5]; male, mouse, po, T1/2, oral 40 mg/kg, mice, n = 4): ~2.17 h | Tmax ([5]; male, mouse, po, Tmax, oral 40 mg/kg, mice, n = 4): ~0.25 h | half-life ([5]; male, mouse, po, half-life, oral 40 mg/kg, mice): ~2.17 h | percent relative bioavailability (AUC0–t oral / AUC0–t IP) ([5]; oral vs IP, mice): 12.28% | Cmax after IP relative to oral administration ([6]; mice, IP vs oral): 47.90 times and 47.9 times | Cmax ([6]; male, mouse, ip): 9300 ± 4290 ng/mL | MRT inf ([6]; male, mouse, ip): 0.875 h | MRT last ([6]; male, mouse, ip): 0.708 h | half-life ([6]; male, mouse, ip, T1/2, IP 40 mg/kg, mice, n = 4): ~1.52 h | Tmax ([6]; male, mouse, ip, Tmax, IP 40 mg/kg, mice, n = 4): ~5 min | half-life ([6]; male, mouse, ip, half-life, IP 40 mg/kg, mice): ~1.52 h | AUC(0-inf) ([7]; brain): 21.1 ng·h/mL | AUC(0-t) ([7]; brain): 18.7 ng·h/mL | Cmax ([7]; brain): 120 ± 54.1 ng/mL | MRT inf ([7]; brain): 2.04 h | MRT last ([7]; brain): 1.05 h | Tmax ([7]; brain): 5 min | half-life ([7]; brain): 1.77 ± 0.98 h | Cmax ([7]; kidney): 1700 ± 897 ng/mL | MRT inf ([7]; kidney): 1.94 h | MRT last ([7]; kidney): 1.6 h | Tmax ([7]; kidney): 6.3 min | half-life ([7]; kidney): 1.7 ± 0.623 h | MRT inf ([7]; liver): 2.67 h | MRT last ([7]; liver): 2.6 h | Tmax ([7]; liver): 5 min | half-life ([7]; liver): 1.74 ± 0.43 h | time stable in stock solution [4]: at least 22 days | observed conc. after storage ([4]; nominal 375.00 ng/mL): 398.08 ± 1.45 ng/mL | accuracy after storage [4]: 106.15% | stability in plasma samples [8]: stable | accuracy after storage ([8]; HQC nominal 375.00 ng/mL): 94.81% | observed conc. after storage ([8]; HQC nominal 375.00 ng/mL): 355.53 ± 34.51 ng/mL | accuracy after storage ([8]; LQC nominal 15.00 ng/mL): 90.27% | observed conc. after storage ([8]; LQC nominal 15.00 ng/mL): 13.54 ± 1.03 ng/mL | stability compared with curcumin [9]: superior stability to curcumin
